According to ChEMBL document CHEMBL3867423, “New imidazolidineiminothione derivatives: Synthesis, spectral characterization and evaluation of antitumor, antiviral, antibacterial and antifungal activities” (Eur J Med Chem, 2016):
≈ marks a conversion by molar mass, not a printed value.

Tests used:
[1] = Cytotoxicity against human MCF7 cells assessed as decrease in cell viability after 48 hrs by SRB assay; format: functional, cell-based; design: unit not given here
How it was run: (§1)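 SRB assay. Cells seeded at 10⁴ per well and allowed to attach for 24 h. Exposed to 0, 5, 12.5, 25 and 50 µg/mL, triplicate wells per dose, for 48 h at 37 °C in 5% CO₂. Cells fixed and SRB-stained; excess dye removed with acetic acid, bound dye recovered in Tris-EDTA and read on an ELISA reader. IC50 read from the surviving-fraction curve.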

[2] = system: Pseudomonas aeruginosa; assay: Antibacterial activity against Pseudomonas aeruginosa ATCC 25619 at 5 mg after 24 hrs by agar well diffusion assay; format: functional; conditions: ATCC 25619, 24 h, read-out: DIZ
How it was run: (§2)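 Agar well diffusion. 100 µL inoculum (1×10⁸ CFU/mL bacteria, 1×10⁶ CFU/mL yeast) spread on nutrient agar (bacteria) or Sabouraud dextrose agar (fungi). 10 mm wells loaded with 100 µL of 5 mg/mL compound in DMSO. DMSO as negative control. Erythromycin (bacteria) or […] (fungi) at 5 mg/ml as standards. Plates incubated 24 h at 37 °C. Inhibition zone diameter (mm) measured, mean of triplicate.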

[3] = system: Escherichia coli; assay: Antibacterial activity against Escherichia coli ATCC 10536 at 5 mg after 24 hrs by agar well diffusion assay; format: functional; conditions: ATCC 10536, 24 h, read-out: DIZ; how it was run: as §2
[4] = system: Candida albicans; assay: Antifungal activity against Candida albicans IMRU 3669 at 5 mg after 24 hrs by agar well diffusion assay; format: functional; conditions: IMRU 3669, 24 h, read-out: DIZ; how it was run: as §2
[5] = system: Candida albicans; assay: Antifungal activity against Candida albicans IMRU 3669 after 24 hrs by two-fold serial dilution method; format: functional; conditions: IMRU 3669, 24 h
How it was run: (§3)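 Two-fold serial dilutions of DMSO stock in adjusted Mueller-Hinton broth, final 100 to 0.78 µg/ml. Bacteria pre-grown in nutrient broth, fungi in malt extract broth (48 h). Each 5 ml tube given 0.1 ml inoculum (1×10⁸ CFU/ml bacteria, 1×10⁶ CFU/ml fungi), incubated 37 °C 24 h. MIC taken as lowest concentration with no growth; triplicate, averaged.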

[6] = system: Micrococcus luteus; assay: Antibacterial activity against Micrococcus luteus ATCC 10240 at 5 mg after 24 hrs by agar well diffusion assay; format: functional; conditions: ATCC 10240, 24 h, read-out: DIZ; how it was run: as §2
[7] = Antifungal activity against Penicillium chrysogenum at 5 mg after 24 hrs by agar well diffusion assay; format: functional; how it was run: as §2
[8] = system: Bacillus pumilus; assay: Antibacterial activity against Bacillus pumilus at 5 mg after 24 hrs by agar well diffusion assay; format: functional; conditions: read-out: DIZ; how it was run: as §2
[9] = system: Micrococcus luteus; assay: Antibacterial activity against Sarcina lutea at 5 mg after 24 hrs by agar well diffusion assay; format: functional; conditions: read-out: DIZ; how it was run: as §2
[10] = system: Hepatovirus A; assay: Antiviral activity against Hepatitis A virus infected in African green monkey Vero cells by plaque formation assay; format: functional; design: concentration or dose not given beside the values
[11] = Cytotoxicity against human HepG2 cells assessed as decrease in cell viability after 48 hrs by SRB assay; format: functional, cell-based; how it was run: as §1
[12] = system: Micrococcus luteus; assay: Antibacterial activity against Micrococcus luteus ATCC 10240 after 24 hrs by two-fold serial dilution method; format: functional; conditions: ATCC 10240, 24 h; how it was run: as §3
[13] = system: Human alphaherpesvirus 1; assay: Antiviral activity against HSV1 infected in African green monkey Vero cells by plaque formation assay; format: functional; design: concentration or dose not given beside the values
[14] = Cytotoxicity against human PC3 cells assessed as decrease in cell viability after 48 hrs by SRB assay; format: functional, cell-based; conditions: pc-3; how it was run: as §1
[15] = Cytotoxicity against human HCT116 cells assessed as decrease in cell viability after 48 hrs by SRB assay; format: functional, cell-based; conditions: hct-116; how it was run: as §1
[16] = system: Bacillus subtilis; assay: Antibacterial activity against Bacillus subtilis NCTC 10400 at 5 mg after 24 hrs by agar well diffusion assay; format: functional; conditions: NCTC 10400, 24 h, read-out: DIZ; how it was run: as §2
[17] = system: Coxsackievirus B4; assay: Antiviral activity against human Coxsackie virus B4 infected in African green monkey Vero cells by plaque formation assay; format: functional; design: concentration or dose not given beside the values
[18] = system: Pseudomonas aeruginosa; assay: Antibacterial activity against Pseudomonas aeruginosa ATCC 25619 after 24 hrs by two-fold serial dilution method; format: functional; conditions: ATCC 25619, 24 h; how it was run: as §3
[19] = system: Aspergillus niger; assay: Antifungal activity against Aspergillus niger at 5 mg after 24 hrs by agar well diffusion assay; format: functional; conditions: read-out: DIZ; how it was run: as §2
[20] = system: Micrococcus luteus; assay: Antibacterial activity against Sarcina lutea after 24 hrs by two-fold serial dilution method; format: functional; how it was run: as §3
[21] = system: Bacillus pumilus; assay: Antibacterial activity against Bacillus pumilus after 24 hrs by two-fold serial dilution method; format: functional; how it was run: as §3

CSc1ccc(N2C(=N)C(=S)N(c3cc(Cl)cc(Cl)c3)C2=O)cc1
IC50 [1]: 0.018
zone of inhibition at 5000 µg/disc [2]: 21 mm
zone of inhibition at 5000 µg/disc [3]: 23 mm
zone of inhibition at 5000 µg/disc [4]: 25 mm
MIC [5]: 6.25 µg/mL (≈ 15.8 µM)
zone of inhibition at 5000 µg/disc [6]: 18 mm
inhibition zone (IZ) [7]: 20 mm
zone of inhibition at 5000 µg/disc [8]: 25 mm
zone of inhibition at 5000 µg/disc [9]: 26 mm
Activity [10]: 0%
IC50 [11]: 0.029 µg
MIC [12]: 6.25 µg/mL (≈ 15.8 µM)
Activity [13]: 3.4%
IC50 [14]: 0.049 µg
IC50 [15]: 0.031 µg
zone of inhibition at 5000 µg/disc [16]: 24 mm
Activity [17]: 0%
MIC [18]: 0.78 µg/mL (≈ 1.97 µM)
zone of inhibition at 5000 µg/disc [19]: 19 mm
MIC [20]: 6.25 µg/mL (≈ 15.8 µM)
MIC [21]: 6.25 µg/mL (≈ 15.8 µM)

COc1ccc(OC)c(N2C(=O)N(c3ccc(SC)cc3)C(=N)C2=S)c1
IC50 [1]: 0.028
zone of inhibition at 5000 µg/disc [2]: 25 mm
zone of inhibition at 5000 µg/disc [3]: 29 mm
zone of inhibition at 5000 µg/disc [4]: 27 mm
MIC [5]: 6.25 µg/mL (≈ 16.1 µM)
zone of inhibition at 5000 µg/disc [6]: 17 mm
inhibition zone (IZ) [7]: 22 mm
zone of inhibition at 5000 µg/disc [8]: 20 mm
zone of inhibition at 5000 µg/disc [9]: 31 mm
Activity [10]: 0%
IC50 [11]: 0.029 µg
MIC [12]: 6.25 µg/mL (≈ 16.1 µM)
Activity [13]: 85.7%
IC50 [14]: 0.047 µg
IC50 [15]: 0.05 µg
zone of inhibition at 5000 µg/disc [16]: 29 mm
Activity [17]: 18.5%
MIC [18]: 0.78 µg/mL (≈ 2.01 µM)
zone of inhibition at 5000 µg/disc [19]: 20 mm
MIC [20]: 6.25 µg/mL (≈ 16.1 µM)
MIC [21]: 6.25 µg/mL (≈ 16.1 µM)

COc1ccc(N2C(=N)C(=S)N(c3cc(OC)ccc3OC)C2=O)cc1
IC50 [1]: 0.031
zone of inhibition at 5000 µg/disc [2]: 26 mm
zone of inhibition at 5000 µg/disc [3]: 28 mm
zone of inhibition at 5000 µg/disc [4]: 29 mm
MIC [5]: 6.25 µg/mL (≈ 16.8 µM)
zone of inhibition at 5000 µg/disc [6]: 17 mm
inhibition zone (IZ) [7]: 20 mm
zone of inhibition at 5000 µg/disc [8]: 23 mm
zone of inhibition at 5000 µg/disc [9]: 27 mm
Activity [10]: 60.1%
IC50 [11]: 0.032 µg
MIC [12]: 6.25 µg/mL (≈ 16.8 µM)
Activity [13]: 42%
IC50 [14]: 0.051 µg
IC50 [15]: 0.051 µg
zone of inhibition at 5000 µg/disc [16]: 28 mm
Activity [17]: 0%
MIC [18]: 0.78 µg/mL (≈ 2.1 µM)
zone of inhibition at 5000 µg/disc [19]: 19 mm
MIC [20]: 6.25 µg/mL (≈ 16.8 µM)
MIC [21]: 3.12 µg/mL (≈ 8.4 µM)
